OX1R antag-1: antagonists of human orexin 1 receptor (OX1R); 330,000 tested, 1.8% active; Orexin/Hypocretin receptor type 1 (Homo sapiens), O43613; inhibition, % at 6.6 µM; OX1R-expressing cells, FRET antagonist read-out; AID 485270, 2010; in the data active = inhibition mostly above about 38%, no sharp cut-off; inactive = mostly below about 40%;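 also: 0% = agonist challenge alone and 100% = reference antagonist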
zfTRPN1 agonist: zebrafish TRPN1 channel agonists, primary screen, cell-based, HEK293, calcium fluorescence | AID 1424, 2008 | HEK293 zebrafish TRPN1-YFP, Fluo-8 calcium fluorescence; 100% = response to 87 µM carbachol | transient receptor potential cation channel N1 (TRPN1/NompC), Danio rerio | activation, % at 3 µM | 220,000 tested, 0.18% active;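 active = activation above its plate's cutoff, the mean activation of test wells on that plate plus 3 SD, cut at about 19% in these data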;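 also: 0% = DMSO alone and 100% = 87 µM carbachol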
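Control set: carbachol 87 µM as high control, DMSO as low control; system: HEK293 stable line with zebrafish TRPN1-YFP; read-out: % activation versus carbachol response; detection: intracellular calcium fluorescence with Fluo-8; doses: single test compound dose, 3 µM nominal, 0.3% DMSO; schedule: dye 1 h 37 °C plus 30 min RT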
GPR7 antagonist: GPR7 receptor antagonists, primary screen, cell-based, fluorescence, single concentration; Neuropeptides B/W receptor type 1 (Homo sapiens), P48145; GPR7-expressing cells, fluorescence antagonist assay; inhibition, % at 4.4 µM; 290,000 tested, 1.1% active; AID 1861, 2009; in the data active = inhibition above about 16%, passing the limit was not always enough;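 also: cells stimulated with the agonist NPW; 0% = agonist with vehicle and 100% = vehicle without agonist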
Target sequence (P48145 whole entry, looked up): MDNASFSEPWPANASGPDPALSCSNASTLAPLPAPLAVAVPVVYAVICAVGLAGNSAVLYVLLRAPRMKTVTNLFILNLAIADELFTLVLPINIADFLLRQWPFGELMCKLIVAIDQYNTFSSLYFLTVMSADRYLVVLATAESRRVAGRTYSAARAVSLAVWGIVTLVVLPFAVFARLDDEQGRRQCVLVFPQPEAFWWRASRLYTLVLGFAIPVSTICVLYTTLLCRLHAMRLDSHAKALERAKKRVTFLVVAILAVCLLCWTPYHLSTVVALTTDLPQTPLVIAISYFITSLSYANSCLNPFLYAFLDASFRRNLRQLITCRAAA
TRPML3 ag: human TRPML3 channel agonists, primary screen, cell-based, HEK293 TRPML3-YFP, Fluo-8 calcium fluorescence, 3 µM | AID 1448, 2008 | 100% = the carbachol control signal | Mucolipin-3 (Homo sapiens), Q8TDD5 | activation, % at 3 µM | 220,000 tested, 0.29% active;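 active = activation above its plate's cutoff, the mean activation of the plate's test wells plus 3 SD, cut at about 12% in these data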;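 also: 0% = DMSO only wells and 100% = carbachol wells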
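Test system: TRPML3-YFP stable HEK293 cells. Doses: single point at 3 µM. Incubation: dye loading 1 h 37 °C then 30 min ambient, 125 s read. Signal: Fluo-8 calcium dye fluorescence, ex 470-495, em 515-575 nm. Measure: percent activation from peak-to-basal fluorescence ratio, scaled between DMSO and carbachol.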
CHO parental Ca: ATP-evoked calcium signal inhibitors, parental CHO, primary screen, counter-screen for OX1R antagonist project, cell-based, fluorescence, Fluo-8 calcium dye; parental CHO-K1, ATP-induced calcium, Fluo-8 fluorescence; inhibition, % at 5.6 µM; 330,000 tested, 0.63% active; AID 463079, 2010;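 active = inhibition above that plate's mean sample inhibition plus 3 SD, cut at about 26% in these data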;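 also: 0% = ATP-challenged DMSO wells and 100% = DMSO wells without ATP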
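Measured by: calcium-sensitive Fluo-8 fluorescence / Test system: CHO parental line / Controls: ATP-challenged DMSO wells low, unchallenged DMSO wells high / Measure: % inhibition / Compound: single nominal dose of 5.6 µM per compound / Replicates: single well per compound, no replicates / Reagent: ATP as calcium-mobilizing challenge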
OX1R antag-2: OX1R (HCRTR1) antagonists, primary screen, fluorescence, CHO/OX1R cells, Fluo-8 calcium, orexin A. Fluo-8 calcium fluorescence. inhibition, % at 5 µM. AID 434989, 2010. Orexin/Hypocretin receptor type 1 (Homo sapiens), O43613. 330,000 tested, 0.43% active;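 active = inhibition above its plate's threshold, mean inhibition of all tested compounds on the plate plus 3 SD, cut at about 37% in these data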;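 also: 0% = orexin A challenge wells and 100% = SB-334867-A antagonist wells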
Active calls of the source: *; . = no result given. In the library only some 3.2% were active in any assay of this set; here they are far more common.

SMILES | OX1R antag-1 | zfTRPN1 agonist | GPR7 antagonist | TRPML3 ag | CHO parental Ca | OX1R antag-2
Cc1c(C(=O)NN)nn(-c2ccc(Cl)cc2)c(=O)c1C#N | 32 | 0 | -5 | 0 | -4 | -4
COc1ccc(C2CC(c3ccccc3)=NN2C(=O)COC(=O)c2cc(S(=O)(=O)N3CCOCC3)ccc2F)cc1 (centres undefined) | 15 | -1 | 21* | -1 | -5 | -27
Cc1cc(C)n2nc(C(=O)N/N=C/c3ccccc3C)nc2n1 | 16 | 2 | -4 | 0 | 0 | 2
Cc1ccc(C)n1-c1cc([N+](=O)[O-])ccc1-n1ccnc1 | 16 | 3 | -3 | 0 | -25 | -11
COc1ccc(-c2noc(CCC(=O)NCCCN3CCN(c4ccc(F)cc4)CC3)n2)cc1 | 21 | 7 | -13 | 4 | -2 | -16
C[C@H](CO)N1C[C@H](C)[C@@H](CN(C)C(=O)NC2CCCCC2)Oc2c(NC(=O)c3ccncc3)cccc2C1=O | 7 | . | . | . | -9 | -18
N#CCS(=O)(=O)c1ccccc1 | 10 | . | 1 | . | -12 | -1
CC(=O)OCCn1c(=O)c2cc3c(=O)n(CCOC(C)=O)c(=O)c3cc2c1=O | 68* | -1 | -1 | 1 | 2 | -7
CC1CCN(CCCNc2cc(NCCO)c([N+](=O)[O-])c3nonc23)CC1 | 38* | . | -7 | . | 0 | -2
CSc1ccc(C(=O)NCC(c2ccco2)N(C)C)cc1[N+](=O)[O-] (centres undefined) | 47* | . | 3 | . | -12 | -23
O=C(CSc1nnc(-c2ccc(Cl)cc2)n1Cc1ccco1)Nc1ccc2c(c1)OCCO2 | 22 | -1 | 4 | 0 | -4 | -2
Cc1onc(-c2ccccc2)c1C(=O)NC(=S)NNC(=O)c1ccncc1 | 10 | 0 | -12 | 0 | -7 | 8
O=C(Oc1c(Br)cc([N+](=O)[O-])cc1Br)c1cccnc1 | 53* | 1 | -6 | 1 | -1 | -15
CCn1c(CNC(=O)c2cc(OC)c(OC)c(OC)c2)cc2ccccc21 | 69* | . | 1 | . | 3 | 5
O=C(Nc1cccc(-c2cn3ccccc3n2)c1)c1ccccc1 | 53* | 4 | -7 | 2 | -20 | -14
COc1ccccc1CCNC(=O)Cn1ccc2cc(S(=O)(=O)N3CCCC3)ccc21 | 55* | . | 2 | . | -3 | 19
COc1ccc(/C=C/C(=O)c2ccc(OC)cc2OC)c(OC)c1 | 51* | -1 | -7 | 0 | 3 | -16
O=C(COc1ccc(-c2ccccc2)cc1)Nc1cccnc1 | 23 | . | . | . | 27* | 58*
C=C(C)CNC(=S)N=Nc1c(O)[nH]c2ccc([N+](=O)[O-])cc12 | 34 | 0 | -9 | 1 | -10 | -14
CC(=O)CSc1ccc(-c2nc3ccccc3[nH]2)cn1 | 13 | . | -11 | . | -13 | -19
CN1Cc2c(N3CCOCC3)nc3sc(C#N)c(N)c3c2CC1(C)C | 6 | 6 | -12 | 1 | -29 | -19
O=C(Nc1ccncc1)c1ccc(-c2ccccc2)cc1 | 46 | 6 | 3 | 4 | 58* | 47*
O=C(CCCCCN1C(=O)c2cccc3cccc(c23)C1=O)NCCO | 52* | -1 | -9 | 1 | -11 | -9
O=[N+]([O-])c1cc(-c2ncccn2)c([N+](=O)[O-])s1 | 64* | -2 | -7 | -1 | 17 | 20
Oc1ccc(Cl)cc1Cc1cc(Cl)ccc1O | 46* | 1 | 35* | -1 | 26 | 4
SMILES | OX1R antag-1 | zfTRPN1 agonist | GPR7 antagonist | TRPML3 ag | CHO parental Ca | OX1R antag-2
COc1ccc(NC2CCCN(C(=O)c3cn(C)c4ccccc34)C2)cc1 (centres undefined) | 38* | . | 1 | . | -20 | -6
O=S1(=O)N=C(c2ccccc2)c2ccccc21 | 33 | . | . | . | -16 | -3
CCOc1cc(N(CC)CC)ccc1/C=C(/C#N)c1nc2ccccc2[nH]1 | 71* | 7 | 0 | 3 | 70* | 109*
Nc1ccc(-c2c3ccc(=O)cc-3oc3cc(O)ccc23)cc1C(=O)O | 69* | . | 29 | . | 70* | 84*
COc1ccccc1C(=O)NC(=Nc1nc2ccccc2o1)NC(=O)c1ccccc1OC | 36* | 1 | -2 | 0 | 48* | 82*
Cc1ccc(C(C)NC(=O)/C(C#N)=C\c2c(C)[nH]c3ccccc23)cc1 (centres undefined) | 18 | 2 | 7 | 3 | 33* | -5
CCN(CC)C(=O)CSc1nc2cc(S(=O)(=O)N3CCOCC3)ccc2n1CC | 7 | . | -17 | . | -3 | -23
O=C(Nc1ccccc1N1CCN(C(=O)c2ccccc2)CC1)c1ccc(Cl)cc1 | 12 | 1 | 4 | 0 | -29 | -34
Cc1cc2c(cc1S(=O)(=O)N(C)Cc1ccccc1)n(C)c(=O)c(=O)n2C | 14 | . | -8 | . | -7 | 10
CCn1c(Cc2ccc(OC)cc2)nnc1SCC(=O)N1CCN(c2ccccc2)CC1 | 47* | 0 | -8 | 0 | -16 | -31
Cc1ccccc1OCCNc1cc(N2CCCCC2)ccc1[N+](=O)[O-] | 18 | 2 | -3 | -1 | 37* | -4
CCOC(=O)c1c(C)oc2c1c(CN1CCN(C(=O)OCC)CC1)c(O)c1ccccc12 | 70* | 0 | -10 | -1 | -15 | 1

Screening data (PubChem BioAssay)
